Measurements taken from ChEMBL document CHEMBL1914386, “Neopetrosiquinones A and B, sesquiterpene benzoquinones isolated from the deep-water sponge Neopetrosia cf. proxima” (Bioorg Med Chem, 2011).
Activity calls are given as the source filed them. No cut-off for these calls is given here.

How the values were obtained:
[1] = test system: PANC-1; test: Cytotoxicity against human PANC1 cells after 48 hrs by MTT assay; type: functional, cell-based; settings: PANC-1, 48 h
Procedure, shortened: (§1)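 Proliferation of human tumour lines obtained from ATCC: A549 lung adenocarcinoma (CCL-185), PANC-1 pancreatic (CRL-1469), AsPC-1 pancreatic (CRL-1682) and DLD-1 colorectal adenocarcinoma. The assay was run by a protocol described earlier.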

[2] = test system: A549; test: Cytotoxicity against human A549 cells after 48 hrs by MTT assay; type: functional, cell-based; settings: A549, 48 h; procedure, shortened: as §1
[3] = Cytotoxicity against human NCI-ADR-RES cells after 48 hrs by MTT assay; type: functional, cell-based
[4] = test system: DLD-1; test: Cytotoxicity against human DLD1 cells after 48 hrs by MTT assay; type: functional, cell-based; settings: DLD-1, 48 h; procedure, shortened: as §1
[5] = test system: ASPC1; test: Cytotoxicity against human AsPC1 cells after 48 hrs by MTT assay; type: functional, cell-based; settings: ASPC1, 48 h; procedure, shortened: as §1
[6] = test system: Trypanosoma cruzi; test: Antitrypanosomal activity against Trypanosoma cruzi Tulahuen assessed as parasite growth after 10 days by nephelometry; type: functional; settings: 240 h
[7] = biological target: TCF4/beta-catenin (Homo sapiens) (UniProt P35222+Q9NQB0); test: Inhibition of GST-tagged T cell factor4/[…] interaction assessed as reduction in alkaline phosphatase level; type: cell-based

Row | GI50 [6] [µM] | inhibition [7] | SMILES | IC50 [1] [µM] | IC50 [2] [µM] | IC50 [3] [µM] | IC50 [4] [µM] | IC50 [5] [µM]
1 |  |  | C[C@]1(CO)CCC[C@]2(C)c3cc4c(cc3C=C[C@@H]12)C(=O)C=CC4=O | 13.8 | > 15.5 | > 15.5 | 9.8 | > 15.5
2 |  |  | C[C@]1(C=O)CCC[C@]2(C)c3cc4c(cc3C(=O)C[C@@H]12)C(=O)C=CC4=O | 6.1 | > 14.8 | > 14.8 | 3.7 | 6.1
3 | 0.7 |  | CC1(C)CCC[C@@]2(C)c3cc4c(cc3CC[C@H]12)C(=O)C=CC4=O [CYCLOZONARONE] |  |  |  |  | 
4 |  | inactive | C[C@@]12CCC(=O)c3coc(c31)C(=O)c1cc3c(cc12)C(=O)C=CC3=O |  |  |  |  | 
